Measured values published in ChEMBL document CHEMBL1143049, “Preparation, biological activity and endogenous occurrence of N6-benzyladenosines” (Bioorg Med Chem, 2007).

Experiments:
[1] = test system: Amaranthus; assay: Cytokinin activity in Amaranthus cotyledons assessed as dark induction of betacyanin synthesis at 0.1 mmol/L relative to 6-Benzylaminopurine; format: functional
In short: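 Dark induction of betacyanin in excised Amaranthus cotyledons. DMSO stock brought to 10^-3 M in water, diluted into assay medium (DMSO ≤0.2%). Tested over 10^-4 to 10^-8 M, five replicates per concentration, assay repeated at least three times. Response at the optimal concentration expressed relative to BAP at its optimum (set to 100).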

[2] = test system: K562; assay: Antitumor activity against human K562 cells after 72 hrs by Calcein AM assay; format: functional, cell-based; details: K562, 72 h
In short: (§1)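 Cells grown in DMEM at 37 °C under 5% CO2. Compounds added after 12 h preincubation in 96-well plates, final 0.5-170 μM, with 0.6% final DMSO, then 72 h exposure. Viable cells stained with Calcein AM for 1 h and read at 485/538 nm. IC50 (concentration lethal to 50% of cells) taken from dose-response curves. Run in quadruplicate.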

[3] = test system: G-361; assay: Antitumor activity against human G361 cells after 72 hrs by Calcein AM assay; format: functional, cell-based; details: G-361, 72 h; in short: as §1
[4] = Antitumor activity against human MCF cells after 72 hrs by Calcein AM assay; format: functional, cell-based; in short: as §1
[5] = test system: HOS; assay: Antitumor activity against human HOS cells after 72 hrs by Calcein AM assay; format: functional, cell-based; in short: as §1
[6] = test system: Triticum aestivum; assay: Cytokinin activity in wheat assessed as retention of chlorophyll in excised wheat leaves at 0.1 mmol/L relative to 6-Benzylaminopurine by senescence assay; format: functional
In short: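 Senescence assay measuring chlorophyll retention in excised wheat leaves. DMSO stocks brought to 10^-3 M with water, then diluted in assay medium to a final DMSO of at most 0.2%. Concentrations 10^-4 to 10^-8 M, quintuplicate, repeated at least three times. Response at the optimal concentration normalised to BAP optimum = 100.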

[7] = test system: Nicotiana tabacum; assay: Cytokinin activity in tobacco assessed as stimulation of callus growth at 1 umol/L relative to 6-Benzylaminopurine; format: functional
In short: (§2)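 Stimulation of tobacco callus growth. Compounds dissolved in DMSO, brought to 10^-3 M in water and diluted into medium (DMSO ≤0.2%). Range 10^-4 to 10^-8 M, five replicates per concentration, at least three independent repeats. Activity at the optimal concentration given relative to BAP's optimal response, taken as 100.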

[8] = test system: CCRF-CEM; assay: Antitumor activity against human CEM cells after 72 hrs by Calcein AM assay; format: functional, cell-based; in short: as §1
[9] = Cytotoxicity against mouse NIH 3T3 cells after 72 hrs by Calcein AM assay; format: cell-based; details: NIH3T3, 72 h; in short: as §1
[10] = test system: HL-60; assay: Antitumor activity against human HL60 cells after 72 hrs by Calcein AM assay; format: functional, cell-based; details: HL-60, 72 h; in short: as §1
[11] = test system: B16; assay: Antitumor activity against mouse B16 cells after 72 hrs by Calcein AM assay; format: functional, cell-based; details: B16, 72 h; in short: as §1
[12] = test system: Nicotiana tabacum; assay: Cytokinin activity in tobacco assessed as stimulation of callus growth at 0.01 mmol/L relative to 6-Benzylaminopurine; format: functional; in short: as §2

Row | IC50 [2] | IC50 [3] | IC50 [4] | IC50 [5] | IC50 [8] | IC50 [10] | IC50 [11] | SMILES | Activity [1] | Activity [6] | Activity [7] | IC50 [9] | Activity [12] | Activity ([7]; in the assay text read “at 10 umol/L” for “at 1 umol/L”)
1 | > 167 µM | > 167 µM | > 167 µM | > 167 µM | – | – | – | OC[C@H]1O[C@@H](n2cnc3c(NCc4ccc(OC(F)(F)F)cc4)ncnc32)[C@H](O)[C@@H]1O | 21% | 3% | – | – | – | –
2 | > 167 µM | – | > 167 µM | > 167 µM | > 167 µM | > 167 µM | – | Cc1ccc(CNc2ncnc3c2ncn3[C@@H]2O[C@H](CO)[C@@H](O)[C@H]2O)cc1 | 49% | 54.5% | 35% | > 167 µM | – | –
3 | 18 µM | > 167 µM | 6.9 µM | > 167 µM | 0.9 µM | 15 µM | > 167 µM | Cc1cccc(CNc2ncnc3c2ncn3[C@@H]2O[C@H](CO)[C@@H](O)[C@H]2O)c1O | 55% | – | – | – | 5% | –
4 | > 167 µM | > 167 µM | > 167 µM | – | 24.5 µM | 9.1 µM | > 167 µM | OC[C@H]1O[C@@H](n2cnc3c(NCc4cc(F)cc(F)c4)ncnc32)C(O)C1O (stereo partly drawn) | 110% | 195% | 95% | > 167 µM | – | –
5 | – | – | – | – | – | – | – | OC[C@H]1O[C@@H](n2cnc3c(NCc4cccc(I)c4)ncnc32)[C@H](O)[C@@H]1O | 102% | 58% | 45% | – | – | –
6 | > 167 µM | > 167 µM | > 167 µM | > 167 µM | – | – | – | OC[C@H]1O[C@@H](n2cnc3c(NCc4cc(O)cc(O)c4)ncnc32)[C@H](O)[C@@H]1O | 31% | 96% | – | – | – | –
7 | > 167 µM | – | > 167 µM | – | > 167 µM | > 167 µM | – | COc1ccc(CNc2ncnc3c2ncn3[C@@H]2O[C@H](CO)[C@@H](O)[C@H]2O)cc1O | 24% | 19% | – | > 167 µM | – | –
8 | > 167 µM | > 167 µM | > 167 µM | > 167 µM | – | – | – | OC[C@H]1O[C@@H](n2cnc3c(NCc4cccc(OC(F)(F)F)c4)ncnc32)[C@H](O)[C@@H]1O | 104% | 90% | 86% | – | – | –
9 | > 167 µM | > 167 µM | > 167 µM | – | 90.3 µM | 13 µM | > 167 µM | OC[C@H]1O[C@@H](n2cnc3c(NCc4c(F)ccc(F)c4F)ncnc32)[C@H](O)[C@@H]1O | 94% | 133% | – | – | – | 92%
10 | > 167 µM | – | > 167 µM | > 167 µM | > 167 µM | > 167 µM | – | COc1cccc(CNc2ncnc3c2ncn3[C@@H]2O[C@H](CO)[C@@H](O)[C@H]2O)c1OC | 21% | 106% | 5% | – | – | –
11 | > 167 µM | – | > 167 µM | – | > 167 µM | 20.2 µM | – | COc1cc(CNc2ncnc3c2ncn3[C@@H]2O[C@H](CO)[C@@H](O)[C@H]2O)cc(OC)c1 | 2% | 47% | 11% | – | – | –
12 | 68.2 µM | > 167 µM | > 167 µM | > 167 µM | 20.6 µM | 47.4 µM | > 167 µM | OC[C@H]1O[C@@H](n2cnc3c(NCc4ccc(Br)cc4)ncnc32)[C@H](O)[C@@H]1O | 30% | 76% | 16% | > 167 µM | – | –
13 | 10.8 µM | 145 µM | 88.8 µM | > 167 µM | 3.8 µM | 2 µM | > 167 µM | OC[C@H]1O[C@@H](n2cnc3c(NCc4ccc(Cl)c(Cl)c4)ncnc32)[C@H](O)[C@@H]1O | 68% | 151% | 17% | – | – | –
14 | > 167 µM | > 167 µM | > 167 µM | > 167 µM | – | – | – | OC[C@H]1O[C@@H](n2cnc3c(NCc4cccc(C(F)(F)F)c4)ncnc32)[C@H](O)[C@@H]1O | 93% | 95% | 85% | – | – | –
15 | 9.6 µM | > 167 µM | > 167 µM | > 167 µM | 7.1 µM | 3.4 µM | > 167 µM | OC[C@H]1O[C@@H](n2cnc3c(NCc4ccc(F)cc4F)ncnc32)[C@H](O)[C@@H]1O | 88% | 171% | 96% | > 167 µM | – | –
16 | – | – | – | – | – | – | – | COc1cccc(OC)c1CNc1ncnc2c1ncn2[C@@H]1O[C@H](CO)[C@@H](O)[C@H]1O | 54% | 68% | – | – | – | –
17 | 27.9 µM | 148 µM | 20.2 µM | > 167 µM | 0.3 µM | 0.15 µM | > 167 µM | COc1cccc(CNc2ncnc3c2ncn3[C@@H]2O[C@H](CO)[C@@H](O)[C@H]2O)c1O | 18% | 10% | – | > 167 µM | – | –
18 | > 167 µM | > 167 µM | > 167 µM | > 167 µM | – | – | – | OC[C@H]1O[C@@H](n2cnc3c(NCc4ccc(C(F)(F)F)cc4)ncnc32)[C@H](O)[C@@H]1O | 14% | 52% | – | – | – | –
19 | – | – | – | – | – | – | – | OC[C@H]1O[C@@H](n2cnc3c(NCc4cc(F)c(F)cc4F)ncnc32)[C@H](O)[C@@H]1O | 120% | 99% | – | – | 95% | –
20 | > 167 µM | > 167 µM | > 167 µM | > 167 µM | – | – | – | OC[C@H]1O[C@@H](n2cnc3c(NCc4ccccc4OC(F)F)ncnc32)[C@H](O)[C@@H]1O | 81% | 180% | – | – | 89% | –
21 | > 167 µM | > 167 µM | > 167 µM | > 167 µM | – | – | – | COc1cc(O)cc(OC)c1CNc1ncnc2c1ncn2[C@@H]1O[C@H](CO)[C@@H](O)[C@H]1O | 7% | – | – | – | – | –
22 | 5.5 µM | > 167 µM | > 167 µM | > 167 µM | 3.4 µM | 3.5 µM | 167 µM | OC[C@H]1O[C@@H](n2cnc3c(NCc4ccc(F)c(Cl)c4)ncnc32)[C@H](O)[C@@H]1O | 82% | 156% | 87% | > 167 µM | – | –
23 | > 167 µM | > 167 µM | > 167 µM | > 167 µM | – | – | – | OC[C@H]1O[C@@H](n2cnc3c(NCc4ccccc4C(F)(F)F)ncnc32)C(O)C1O (stereo partly drawn) | 121% | 40% | – | – | – | –
24 | > 167 µM | > 167 µM | > 167 µM | > 167 µM | – | – | – | COc1cc(CNc2ncnc3c2ncn3[C@@H]2O[C@H](CO)[C@@H](O)[C@H]2O)cc(OC)c1O | – | – | – | – | – | –
25 | > 167 µM | > 167 µM | > 167 µM | > 167 µM | 14 µM | 3.3 µM | – | Cc1ccccc1CNc1ncnc2c1ncn2[C@@H]1O[C@H](CO)[C@@H](O)[C@H]1O [METRIFUDIL] | 99% | 141% | 98% | > 167 µM | – | –
26 | > 167 µM | – | > 167 µM | > 167 µM | > 167 µM | 39 µM | – | COc1ccc(CNc2ncnc3c2ncn3[C@@H]2O[C@H](CO)[C@@H](O)[C@H]2O)c(OC)c1 | 3% | 30% | – | – | 5% | –
27 | 81.4 µM | > 167 µM | > 167 µM | > 167 µM | > 167 µM | > 167 µM | > 167 µM | OC[C@H]1O[C@@H](n2cnc3c(NCc4ccccc4OC(F)(F)F)ncnc32)[C@H](O)[C@@H]1O | 78% | 61% | – | – | – | –
28 | 80.8 µM | – | 2.2 µM | > 167 µM | 12.8 µM | – | – | COc1ccc(CNc2ncnc3c2ncn3C2OC(CO)[C@@H](O)[C@H]2O)c(O)c1 (stereo partly drawn) | 0% | 22% | – | – | – | –
29 | 25.8 µM | 16.9 µM | 5.2 µM | > 167 µM | – | – | – | OC[C@H]1O[C@@H](n2cnc3c(NCc4cccc(O)c4O)ncnc32)[C@H](O)[C@@H]1O | 24% | 7% | – | – | – | –
